Data on four compounds can be found in ChEMBL document CHEMBL4130494, “Crassiflorone derivatives that inhibit Trypanosoma brucei glyceraldehyde-3-phosphate dehydrogenase (TbGAPDH) and Trypanosoma cruzi trypanothione reductase (TcTR) and display trypanocidal activity” (Eur J Med Chem, 2017).

In series [1] the target is Trypanothione reductase (Trypanosoma cruzi) (UniProt P28593). Description: Inhibition of Trypanosoma cruzi trypanothione reductase assessed as reduction in NADPH consumption at 2.5 uM using 100 uM trypanothione disulfide as substrate by spectrophotometric method relative to control. The method, boiled down:
(§1)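 Recombinant TcTR (5–10 mU) at 25 °C in 40 mM HEPES, 1 mM EDTA, pH 7.5, 100 μM NADPH, 5% DMSO; started with trypanothione disulfide; NADPH consumption read at 340 nm; percentage inhibition calculated.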

Series [2] has the same target. Description: Inhibition of Trypanosoma cruzi trypanothione reductase assessed as reduction in NADPH consumption at 2.5 uM using 40 uM trypanothione disulfide as substrate by spectrophotometric method relative to control. The gist of the method: as §1
The target of the next series is hERG (KCNH2) (Homo sapiens, UniProt Q12809). The series can be described thus: Inhibition of Tracer Red binding to human ERG expressed in membranes at 10 uM by fluorescence polarization assay relative to control. Particulars: membranes expressing human ERG, probe Tracer Red. The gist of the method: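 Fluorescence polarization displacement of a high-affinity red fluorescent tracer from hERG channel–containing membrane fraction.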
A general note: In fluorescence polarisation assays a small probe gives low polarisation when free and higher when bound to something large.

Another series has as its target T1, CYP1A2 (Homo sapiens, UniProt P05177).
T1 sequence (P05177 whole entry): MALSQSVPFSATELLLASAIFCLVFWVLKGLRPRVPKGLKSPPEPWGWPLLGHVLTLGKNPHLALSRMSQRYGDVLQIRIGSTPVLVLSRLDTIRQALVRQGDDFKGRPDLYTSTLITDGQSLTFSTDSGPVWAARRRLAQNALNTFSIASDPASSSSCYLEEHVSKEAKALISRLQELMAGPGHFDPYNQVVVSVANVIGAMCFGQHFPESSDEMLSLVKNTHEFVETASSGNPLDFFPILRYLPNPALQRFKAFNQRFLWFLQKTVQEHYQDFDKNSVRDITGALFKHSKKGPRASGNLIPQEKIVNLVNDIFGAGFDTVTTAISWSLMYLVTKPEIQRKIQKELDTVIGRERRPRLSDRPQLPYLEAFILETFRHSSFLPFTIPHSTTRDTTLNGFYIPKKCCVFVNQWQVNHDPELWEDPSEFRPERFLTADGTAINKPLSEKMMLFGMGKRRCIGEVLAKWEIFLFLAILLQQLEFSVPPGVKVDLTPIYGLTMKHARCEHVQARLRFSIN
The series can be described thus: Inhibition of human CYP1A2 at 10 uM by P450-Glo assay relative to control. The series is classed as ADME. The method, boiled down: (§2)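 P450-Glo luminescent platform: CYP action on each substrate generates light; decreased light taken as inhibition.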

For another series, the target named is CYP2C9 (Homo sapiens, UniProt P11712). The series can be described thus: Inhibition of human CYP2C9 at 10 uM by P450-Glo assay relative to control. The series is classed as ADME. The gist of the method:
as §2

The next series has as its target CYP2C19 (Homo sapiens, UniProt P33261). The series can be described thus: Inhibition of human CYP2C19 at 10 uM by P450-Glo assay relative to control. Format: ADME. The method, boiled down: as §2
The target of the next series is CYP2D6 (Homo sapiens, UniProt P10635). The series can be described thus: Inhibition of human CYP2D6 at 10 uM by P450-Glo assay relative to control. The series is classed as ADME. The gist of the method: as §2
In a further series the target is CYP3A4 (Homo sapiens, UniProt P08684). The series can be described thus: Inhibition of human CYP3A4 at 10 uM by P450-Glo assay relative to control. The series is classed as ADME. The method, boiled down: as §2
The nature of series [3]: Cytotoxicity against human A549 cells assessed as cell growth at 10 uM by CellTiter-Glo assay relative to control. The series is classed as cell-based. Particulars: read-out: Activity. The method, boiled down:
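A549 cells; cellular ATP measured by CellTiter-Glo luminescence as a proxy for cell number; paclitaxel 10 μM as positive control.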

For a further series, the system named is 786-0. The series can be described thus: Cytotoxicity against human 786-O cells assessed as mitochondrial viability at 10 uM by CMXRos staining based high-content imaging analysis relative to control. Format: cell-based. Particulars: 786-0, 10 µM. The gist of the method:
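786-O cells kept in RPMI-1640 with 2 mM glutamine, 10% FCS, streptomycin and penicillin G; mitochondria of live cells stained with MitoTracker Red CMXRos and imaged by high-content imaging.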

Series [4] has as its target T2, Pteridine reductase 1 (Leishmania major) (UniProt Q01782).
T2 sequence (whole entry): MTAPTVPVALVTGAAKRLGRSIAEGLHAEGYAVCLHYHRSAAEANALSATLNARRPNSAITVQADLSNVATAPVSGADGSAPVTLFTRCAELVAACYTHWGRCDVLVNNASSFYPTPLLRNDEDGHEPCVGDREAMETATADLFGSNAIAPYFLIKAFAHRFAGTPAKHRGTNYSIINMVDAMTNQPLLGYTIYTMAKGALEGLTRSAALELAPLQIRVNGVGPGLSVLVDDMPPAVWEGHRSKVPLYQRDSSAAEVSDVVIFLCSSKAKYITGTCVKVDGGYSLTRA
The series can be described thus: Inhibition of Leishmania major pteridine reductase 1 assessed as reduction in conversion of dihydrobiopterin to tetrahydrobiopterin at 10 uM up to 50 mins in presence of NADPH by cytochrome c reduction coupled photometric assay relative to control.

The nature of series [5]: Solubility in PBS after overnight incubation by nephelometry. Format: physicochemical.
Series [6] is described as follows: Solubility in pH 7.4 Hanks simulated body fluid after overnight incubation by nephelometry. Format: physicochemical.
In a further series the test system is Trypanosoma brucei. The series can be described thus: Inhibition of Trypanosoma brucei glyceraldehyde-3-phosphate dehydrogenase at 10 uM using GAP as substrate in presence of NAD+ by spectrophotometric method relative to control. The gist of the method:
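Recombinant TbGAPDH (200–300 μg protein) in 10 mM triethanolamine, 1.7 mM NaHCO3, 100 mM KCl, 5 mM MgSO4, 1 mM EDTA, pH 7.6, 25 °C, with 400 μM NAD+, 500 μM KH2PO4, 300 μM GAP; NAD+ reduction followed at 340 nm; inhibitors from DMSO stocks; triplicate; reported as percentage activity.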

For series [7], the target named is Trypanothione reductase (Trypanosoma cruzi) (UniProt P28593). Description: Inhibition of Trypanosoma cruzi trypanothione reductase assessed as reduction in NADPH consumption at 10 uM using 100 uM trypanothione disulfide as substrate by spectrophotometric method. The method, boiled down:
as §1

Series [8] has the same target. Description: Inhibition of Trypanosoma cruzi trypanothione reductase assessed as reduction in NADPH consumption at 10 uM using 40 uM trypanothione disulfide as substrate by spectrophotometric method. The method, boiled down: as §1
The subject of series [9] is Trypanosoma brucei brucei. The series can be described thus: Growth inhibition of Trypanosoma brucei brucei Lister 427 bloodstream forms at 5 uM by SYBR Green based assay relative to control. Format: functional. The settings on record: read-out: GI.
Series [10] has as its target T3, Pteridine reductase, putative (Trypanosoma brucei) (UniProt Q581W1).
T3 sequence (whole entry): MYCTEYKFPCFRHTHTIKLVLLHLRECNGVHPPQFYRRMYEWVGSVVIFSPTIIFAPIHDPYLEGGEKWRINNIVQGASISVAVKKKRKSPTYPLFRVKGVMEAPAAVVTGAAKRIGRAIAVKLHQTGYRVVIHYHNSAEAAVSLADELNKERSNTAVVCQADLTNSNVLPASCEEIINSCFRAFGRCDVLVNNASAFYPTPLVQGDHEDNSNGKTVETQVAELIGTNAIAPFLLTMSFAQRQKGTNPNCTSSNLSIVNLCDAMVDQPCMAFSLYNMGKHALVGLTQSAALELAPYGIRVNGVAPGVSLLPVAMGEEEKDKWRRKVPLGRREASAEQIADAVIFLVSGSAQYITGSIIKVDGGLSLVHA
Description: Inhibition of Trypanosoma brucei pteridine reductase 1 assessed as reduction in conversion of dihydrobiopterin to tetrahydrobiopterin at 10 uM up to 50 mins in presence of NADPH by cytochrome c reduction coupled photometric assay relative to control.

One may read the inhibition as the drop in the measured response relative to a control, in per cent. By kinetic solubility is commonly meant the concentration staying in solution when a stock, usually in DMSO, is diluted into the medium.

≈ marks a conversion by molar mass, not a printed value. Calls of active or inactive are those of the source. The calls are words filed in the database; no cut-off is given here.

Chain of CYP2C9 (P11712 whole entry): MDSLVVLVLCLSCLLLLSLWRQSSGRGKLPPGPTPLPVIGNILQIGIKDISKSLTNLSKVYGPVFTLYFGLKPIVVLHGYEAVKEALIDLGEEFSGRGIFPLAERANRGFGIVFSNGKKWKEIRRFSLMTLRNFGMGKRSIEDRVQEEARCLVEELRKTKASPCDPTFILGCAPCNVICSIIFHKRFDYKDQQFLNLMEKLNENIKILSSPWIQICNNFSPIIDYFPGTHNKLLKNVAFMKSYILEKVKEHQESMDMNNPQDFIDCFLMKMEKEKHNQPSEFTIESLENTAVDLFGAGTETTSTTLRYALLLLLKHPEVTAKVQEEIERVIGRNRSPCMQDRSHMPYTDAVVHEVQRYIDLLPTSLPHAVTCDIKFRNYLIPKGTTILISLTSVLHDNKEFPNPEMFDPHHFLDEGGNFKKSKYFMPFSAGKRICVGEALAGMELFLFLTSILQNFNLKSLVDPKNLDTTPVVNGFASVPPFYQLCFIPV
Chain of CYP2D6 (P10635 whole entry): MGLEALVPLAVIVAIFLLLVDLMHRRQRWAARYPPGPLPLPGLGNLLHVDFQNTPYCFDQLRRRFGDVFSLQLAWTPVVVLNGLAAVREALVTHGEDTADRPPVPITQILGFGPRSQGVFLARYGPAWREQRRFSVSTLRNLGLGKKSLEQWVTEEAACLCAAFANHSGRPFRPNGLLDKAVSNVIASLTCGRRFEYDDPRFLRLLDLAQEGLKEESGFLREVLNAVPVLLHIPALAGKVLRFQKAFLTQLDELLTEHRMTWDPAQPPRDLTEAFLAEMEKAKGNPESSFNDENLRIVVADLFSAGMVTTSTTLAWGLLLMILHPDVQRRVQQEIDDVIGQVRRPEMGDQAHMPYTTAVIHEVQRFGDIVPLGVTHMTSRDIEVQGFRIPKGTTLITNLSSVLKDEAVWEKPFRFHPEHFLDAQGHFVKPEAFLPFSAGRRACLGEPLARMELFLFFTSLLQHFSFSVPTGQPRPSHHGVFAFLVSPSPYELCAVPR
Chain of hERG (KCNH2) (Q12809 whole entry): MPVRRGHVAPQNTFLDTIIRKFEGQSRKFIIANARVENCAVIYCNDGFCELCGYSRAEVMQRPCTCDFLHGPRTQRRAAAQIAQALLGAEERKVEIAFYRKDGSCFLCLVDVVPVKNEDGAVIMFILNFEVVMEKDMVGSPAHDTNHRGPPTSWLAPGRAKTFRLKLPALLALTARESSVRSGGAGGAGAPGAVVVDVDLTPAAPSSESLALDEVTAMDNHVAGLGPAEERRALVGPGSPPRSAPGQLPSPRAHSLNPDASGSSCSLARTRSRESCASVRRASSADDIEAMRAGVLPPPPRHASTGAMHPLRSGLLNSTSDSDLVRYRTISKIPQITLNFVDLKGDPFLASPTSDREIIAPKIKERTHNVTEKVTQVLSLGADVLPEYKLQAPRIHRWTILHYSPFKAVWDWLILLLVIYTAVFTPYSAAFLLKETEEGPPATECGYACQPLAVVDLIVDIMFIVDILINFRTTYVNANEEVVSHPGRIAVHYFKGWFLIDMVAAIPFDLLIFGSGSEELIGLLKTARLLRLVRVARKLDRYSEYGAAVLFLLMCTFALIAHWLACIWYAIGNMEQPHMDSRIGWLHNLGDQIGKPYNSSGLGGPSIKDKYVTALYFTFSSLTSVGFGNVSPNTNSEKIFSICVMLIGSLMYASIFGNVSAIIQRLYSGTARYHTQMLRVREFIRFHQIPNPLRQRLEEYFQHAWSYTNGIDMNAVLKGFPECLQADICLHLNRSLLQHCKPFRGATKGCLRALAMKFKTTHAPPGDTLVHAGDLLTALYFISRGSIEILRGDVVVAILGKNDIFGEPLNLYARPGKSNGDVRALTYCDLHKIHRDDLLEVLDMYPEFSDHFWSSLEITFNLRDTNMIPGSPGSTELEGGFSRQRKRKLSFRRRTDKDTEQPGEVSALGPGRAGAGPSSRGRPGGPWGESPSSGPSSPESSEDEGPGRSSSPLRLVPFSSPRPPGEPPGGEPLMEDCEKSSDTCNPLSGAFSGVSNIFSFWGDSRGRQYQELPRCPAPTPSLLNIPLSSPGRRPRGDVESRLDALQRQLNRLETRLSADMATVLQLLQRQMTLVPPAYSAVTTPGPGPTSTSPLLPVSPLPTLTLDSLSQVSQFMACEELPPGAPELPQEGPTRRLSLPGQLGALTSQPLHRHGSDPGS
Chain of CYP2C19 (P33261 whole entry): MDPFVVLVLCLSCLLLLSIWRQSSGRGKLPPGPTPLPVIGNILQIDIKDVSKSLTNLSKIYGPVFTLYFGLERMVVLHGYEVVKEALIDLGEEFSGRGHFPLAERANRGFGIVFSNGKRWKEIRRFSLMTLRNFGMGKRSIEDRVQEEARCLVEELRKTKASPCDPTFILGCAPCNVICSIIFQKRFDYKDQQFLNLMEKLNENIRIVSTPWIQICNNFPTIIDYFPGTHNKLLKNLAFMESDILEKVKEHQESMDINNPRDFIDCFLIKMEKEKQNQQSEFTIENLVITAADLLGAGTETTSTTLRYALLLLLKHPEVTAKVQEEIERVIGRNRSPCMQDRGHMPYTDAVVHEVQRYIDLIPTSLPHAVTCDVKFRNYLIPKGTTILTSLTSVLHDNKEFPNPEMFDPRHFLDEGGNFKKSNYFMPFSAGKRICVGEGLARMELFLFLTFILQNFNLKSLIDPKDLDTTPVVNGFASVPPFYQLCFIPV
Chain of CYP3A4 (P08684 whole entry): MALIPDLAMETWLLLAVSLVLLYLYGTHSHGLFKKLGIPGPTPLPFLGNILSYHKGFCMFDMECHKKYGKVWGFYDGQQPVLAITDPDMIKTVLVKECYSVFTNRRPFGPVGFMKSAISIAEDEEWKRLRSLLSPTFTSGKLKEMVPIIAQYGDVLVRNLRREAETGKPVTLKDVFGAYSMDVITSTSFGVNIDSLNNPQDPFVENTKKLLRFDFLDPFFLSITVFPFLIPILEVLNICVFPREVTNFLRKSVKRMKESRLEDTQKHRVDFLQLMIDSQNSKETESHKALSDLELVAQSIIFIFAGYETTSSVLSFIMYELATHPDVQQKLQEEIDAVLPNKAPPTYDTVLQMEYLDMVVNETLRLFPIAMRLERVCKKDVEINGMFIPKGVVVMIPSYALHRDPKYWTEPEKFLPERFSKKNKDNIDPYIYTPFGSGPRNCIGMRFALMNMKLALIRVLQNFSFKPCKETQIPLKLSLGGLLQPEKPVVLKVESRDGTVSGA
Chain of Trypanothione reductase (Trypanosoma cruzi) (P28593 whole entry, looked up): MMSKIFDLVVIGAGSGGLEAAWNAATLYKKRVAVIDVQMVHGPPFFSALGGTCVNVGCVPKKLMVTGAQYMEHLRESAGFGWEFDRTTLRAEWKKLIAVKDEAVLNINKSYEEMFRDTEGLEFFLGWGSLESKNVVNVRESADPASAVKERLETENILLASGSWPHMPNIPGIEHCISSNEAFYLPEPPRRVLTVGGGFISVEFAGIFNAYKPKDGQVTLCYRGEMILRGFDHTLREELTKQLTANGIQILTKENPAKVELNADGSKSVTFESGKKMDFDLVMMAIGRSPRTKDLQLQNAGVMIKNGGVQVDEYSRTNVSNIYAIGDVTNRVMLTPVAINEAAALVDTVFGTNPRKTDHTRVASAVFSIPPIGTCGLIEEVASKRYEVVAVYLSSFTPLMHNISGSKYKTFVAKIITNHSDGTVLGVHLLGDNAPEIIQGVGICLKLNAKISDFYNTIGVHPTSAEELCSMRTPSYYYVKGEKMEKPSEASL

Regarding `O=C1c2cccc(O)c2C(=O)c2c1oc1c2c(=O)oc2ccccc21`, the inhibition in series [1] was 11.6%; in series [2] it was 42.9%; in [4] it was -5.5%. Besides, the inhibition at 10 µM on hERG (KCNH2) stood at 19.5%; against CYP1A2, 40.8%; on CYP2C9, 44.6%; on CYP2C19, 83.8%; at CYP2D6 it was 95.2%; against CYP3A4 it was 9.44%. The viability at 10 µM in [3] stood at 167%. The Activity in the series with 786-0 came to 85.82%. Also, the solubility (kinetic) was 14 µM (≈ 4.65 µg/mL) in [5] and 35 µM (≈ 11.6 µg/mL) in series [6].

Take `COc1cccc2c1C(=O)c1c(oc3c1c(=O)oc1ccccc13)C2=O`: the inhibition with Trypanosoma brucei is 88%; in [7] it was 8.1%; in series [8], 20.6%; in series [4], 2.98%; in [10], -6.79%. For the same compound, in series [9], the inhibition of growth at 5 µM amounted to 29%. The inhibition at 10 µM at hERG (KCNH2) was -58%; against CYP1A2, 87.2%; on CYP2C9, 61.6%; against CYP2C19, 71%; on CYP2D6, 101%; against CYP3A4, 22.1%. In addition, in series [3], the viability at 10 µM was found to be 130%. Moreover, in the series with 786-0, the Activity was determined as 96.22%. The kinetic solubility in [5] was 70 µM (≈ 24.2 µg/mL); in series [6] it was 35 µM (≈ 12.1 µg/mL).

On to `CC(=O)Oc1cccc2c1C(=O)c1c(oc3c1c(=O)oc1ccccc13)C2=O`, for which, in the series on Trypanosoma brucei, the inhibition result was “inactive”. Also, the inhibition was determined as 37% in series [7] and 37.2% in series [8]. In addition, the inhibition at 10 µM is 4.02% on hERG (KCNH2); 94.6% against CYP1A2; 92.5% against CYP2C9; 103% against CYP2C19; 106% on CYP2D6; 88.2% at CYP3A4. Besides, the viability at 10 µM in [3] is 157%. Further, the Activity with 786-0 is on record as 98.86%. For the same compound, the solubility (kinetic) in series [5] and in [6] was 35 µM (≈ 13.1 µg/mL) in each case.

Turning to `O=C1c2cc3ccccc3cc2C(=O)c2c1oc1c2c(=O)oc2ccccc21`, in the series with Trypanosoma brucei, the inhibition entry is “inactive”. Also, the inhibition in series [7] is 7.9%; in [8], 2.1%; in [4], 5.16%; in [10], 6.11%. The inhibition at 10 µM was determined as 9.77% at hERG (KCNH2); 38.5% against CYP1A2; 42.4% at CYP2C9; 35.7% on CYP2C19; 55% against CYP2D6; 7.93% against CYP3A4. In addition, in series [3], the viability at 10 µM came out at 140%. In addition, the Activity with 786-0 was found to be 89.59%. The solubility (kinetic) in [5] is 35 µM (≈ 12.8 µg/mL); in series [6], 70 µM (≈ 25.6 µg/mL).
